Here are results for one molecule from ChEMBL document CHEMBL1130209, “A novel series of 2,5-substituted tryptamine derivatives as vascular 5HT1B/1D receptor antagonists” (J Med Chem, 1997).

A value given as a limit tells only on which side of the number the result lay.

In assay [1] the target is 5-hydroxytryptamine receptor 7 (Homo sapiens) (UniProt P34969). Put plainly: The dissociation equilibrium constant (pKB=-log KB) of compound was determined against the vascular 5-hydroxytryptamine 7 receptor in the endothelium denuded rabbit jugular vein. The note with it: Oryctolagus cuniculus; target entry is the homologue from another species.
Assay [2] deals with D(1A) dopamine receptor (Rattus norvegicus, UniProt P18901). Put plainly: Affinity pKi for Dopamine receptor D1 was measured in rat cortex homogenates. The format is tissue-based. The method in brief: (§1)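 Competition binding with rat cortex homogenate: radioligand near its KD plus a wide range of test drug concentrations in duplicate, 30 min at 27 °C. Buffer 50 mM TRIS-HCl, 5 mM CaCl₂, 0.1% (w/v) ascorbate, 10 mM pargyline. Nonspecific binding defined with excess cold 5HT. Rapid filtration with ice-cold buffer wash, liquid scintillation count. pKi is the mean of at least three estimates.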

Assay [3] concerns the target T1, 5-hydroxytryptamine receptor 1A (Rattus norvegicus, UniProt P19327).
T1 sequence (P19327 whole entry): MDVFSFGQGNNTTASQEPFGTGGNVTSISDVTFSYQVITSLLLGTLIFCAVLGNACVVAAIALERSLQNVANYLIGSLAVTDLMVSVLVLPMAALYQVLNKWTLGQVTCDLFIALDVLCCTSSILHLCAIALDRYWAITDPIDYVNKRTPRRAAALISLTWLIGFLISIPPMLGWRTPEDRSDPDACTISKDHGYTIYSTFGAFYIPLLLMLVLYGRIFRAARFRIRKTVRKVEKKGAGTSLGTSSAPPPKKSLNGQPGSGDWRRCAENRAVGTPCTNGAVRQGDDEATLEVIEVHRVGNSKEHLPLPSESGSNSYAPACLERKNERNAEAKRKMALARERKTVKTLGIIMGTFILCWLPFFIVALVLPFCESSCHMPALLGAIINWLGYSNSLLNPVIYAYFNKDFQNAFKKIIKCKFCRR
Put plainly: Affinity pKi for 5-hydroxytryptamine 1A receptor was measured in rat cortex homogenates. It counts as tissue-based. The method in brief:
as §1

The target in assay [4] is Histamine H1 receptor (Homo sapiens) (UniProt P35367). Put plainly: The dissociation equilibrium constant (pKB=-log KB) of compound was determined against the Histamine H1 receptor in the rabbit thoracic aorta. It counts as tissue-based. The note with it: Oryctolagus cuniculus, target entry is the homologue from another species.
Assay [5] concerns the target Adrenergic receptor beta (Rattus norvegicus, UniProt P18090+P10608+P26255). Put plainly: Affinity pKi for Beta adrenergic receptor was measured in rat cortex homogenates. The method in brief:
as §1

Assay [6] deals with 5-hydroxytryptamine receptor 2A (Homo sapiens) (UniProt P28223). Put plainly: Dissociation equilibrium constant against the vascular 5-hydroxytryptamine 2A receptor in the rabbit […] aorta. The format is tissue-based. The note with it: Oryctolagus cuniculus, target entry is the homologue from another species.
For assay [7], the target named is T2, Adrenergic receptor alpha-2 (Rattus norvegicus, UniProt P22086+P19328+P22909).
T2 sequence (P22086 whole entry): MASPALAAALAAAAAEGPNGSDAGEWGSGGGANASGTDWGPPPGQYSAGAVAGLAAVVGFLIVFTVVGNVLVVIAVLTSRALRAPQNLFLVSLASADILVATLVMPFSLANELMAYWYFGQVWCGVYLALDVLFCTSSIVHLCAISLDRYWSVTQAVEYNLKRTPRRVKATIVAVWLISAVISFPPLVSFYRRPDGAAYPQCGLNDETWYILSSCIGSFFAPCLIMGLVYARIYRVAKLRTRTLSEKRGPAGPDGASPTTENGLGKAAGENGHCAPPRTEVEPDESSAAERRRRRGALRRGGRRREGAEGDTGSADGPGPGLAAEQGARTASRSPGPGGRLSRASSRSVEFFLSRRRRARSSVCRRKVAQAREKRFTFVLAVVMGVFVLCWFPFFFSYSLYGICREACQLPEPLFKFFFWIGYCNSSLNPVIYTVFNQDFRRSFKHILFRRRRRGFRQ
T2 sequence (P19328 whole entry): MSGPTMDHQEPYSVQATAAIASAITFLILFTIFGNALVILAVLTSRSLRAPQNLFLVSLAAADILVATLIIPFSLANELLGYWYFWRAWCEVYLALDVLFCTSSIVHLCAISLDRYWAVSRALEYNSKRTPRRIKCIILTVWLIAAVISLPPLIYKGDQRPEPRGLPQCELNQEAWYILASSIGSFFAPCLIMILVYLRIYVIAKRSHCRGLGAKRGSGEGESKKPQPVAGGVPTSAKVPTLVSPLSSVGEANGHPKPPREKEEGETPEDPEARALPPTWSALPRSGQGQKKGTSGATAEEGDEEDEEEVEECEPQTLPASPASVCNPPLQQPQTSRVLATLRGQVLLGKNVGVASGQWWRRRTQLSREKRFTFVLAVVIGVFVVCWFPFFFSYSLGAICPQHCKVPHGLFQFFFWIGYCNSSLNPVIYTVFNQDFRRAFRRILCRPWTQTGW
T2 sequence (P22909 whole entry): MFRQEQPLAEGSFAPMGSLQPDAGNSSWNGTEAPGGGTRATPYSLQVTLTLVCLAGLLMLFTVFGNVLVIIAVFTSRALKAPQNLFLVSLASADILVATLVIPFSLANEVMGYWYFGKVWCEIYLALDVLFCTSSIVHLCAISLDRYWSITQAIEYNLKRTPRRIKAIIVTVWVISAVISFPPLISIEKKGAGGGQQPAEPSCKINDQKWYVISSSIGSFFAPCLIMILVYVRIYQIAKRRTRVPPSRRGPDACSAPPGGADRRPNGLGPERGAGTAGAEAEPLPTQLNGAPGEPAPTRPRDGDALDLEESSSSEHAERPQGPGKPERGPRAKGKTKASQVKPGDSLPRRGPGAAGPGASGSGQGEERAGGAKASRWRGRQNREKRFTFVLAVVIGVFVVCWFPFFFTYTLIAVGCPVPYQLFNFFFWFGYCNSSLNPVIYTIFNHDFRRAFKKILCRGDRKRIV
Put plainly: Affinity pKi for Alpha-2 adrenergic receptor was measured in rat cortex homogenates. The format is tissue-based. The method in brief:
as §1

A short description of assay [8]: The dissociation equilibrium constant (pKB=-log KB) of compound was determined against the Muscarinic acetylcholine receptor M3 in the guinea pig trachea. The note with it: Cavia porcellus.
The target in assay [9] is 5-hydroxytryptamine receptor 1B (Homo sapiens) (UniProt P28222). Put plainly: Dissociation equilibrium constant against the vascular 5-hydroxytryptamine 1B like receptor in the rabbit saphenous vein. The note with it: Oryctolagus cuniculus, target entry is the homologue from another species. The format is tissue-based. The method in brief:
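Saphenous vein rings (4–5 mm) from male New Zealand white rabbits, killed with pentobarbitone 80 mg/kg iv and exsanguination, mounted on tungsten wires. Phenoxybenzamine 0.3 μM for 30 min, washed out, 1 μM 5HT viability check. Cumulative 5HT curve, then after 60 min recovery a test compound curve. Non-agonists tested as 5HT antagonists, giving apparent pKB.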

Chain of D(1A) dopamine receptor (P18901 whole entry): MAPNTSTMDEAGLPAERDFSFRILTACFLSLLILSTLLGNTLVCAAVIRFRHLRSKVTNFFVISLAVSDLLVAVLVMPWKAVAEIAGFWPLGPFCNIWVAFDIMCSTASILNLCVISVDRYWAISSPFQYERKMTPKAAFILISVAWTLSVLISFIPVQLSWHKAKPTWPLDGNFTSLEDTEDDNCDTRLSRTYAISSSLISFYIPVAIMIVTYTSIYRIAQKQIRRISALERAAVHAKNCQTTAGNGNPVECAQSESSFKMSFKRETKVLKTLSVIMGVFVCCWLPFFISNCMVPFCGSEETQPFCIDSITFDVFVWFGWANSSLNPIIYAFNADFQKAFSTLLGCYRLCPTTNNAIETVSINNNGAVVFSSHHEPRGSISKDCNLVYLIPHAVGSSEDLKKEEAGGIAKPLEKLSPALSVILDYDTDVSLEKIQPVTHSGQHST
Chain of 5-hydroxytryptamine receptor 1B (Homo sapiens) (P28222 whole entry): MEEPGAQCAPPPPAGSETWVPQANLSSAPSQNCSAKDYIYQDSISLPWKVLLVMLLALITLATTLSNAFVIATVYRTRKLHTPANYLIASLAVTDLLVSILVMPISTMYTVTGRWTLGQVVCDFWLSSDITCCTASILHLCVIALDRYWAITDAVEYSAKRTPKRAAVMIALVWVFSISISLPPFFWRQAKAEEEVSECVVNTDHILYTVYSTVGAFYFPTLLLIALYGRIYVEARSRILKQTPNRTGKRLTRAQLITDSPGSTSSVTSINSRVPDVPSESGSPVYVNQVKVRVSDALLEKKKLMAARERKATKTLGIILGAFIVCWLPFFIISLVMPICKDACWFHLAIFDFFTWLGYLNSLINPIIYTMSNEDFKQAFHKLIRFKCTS
Chain of Histamine H1 receptor (Homo sapiens) (P35367 whole entry): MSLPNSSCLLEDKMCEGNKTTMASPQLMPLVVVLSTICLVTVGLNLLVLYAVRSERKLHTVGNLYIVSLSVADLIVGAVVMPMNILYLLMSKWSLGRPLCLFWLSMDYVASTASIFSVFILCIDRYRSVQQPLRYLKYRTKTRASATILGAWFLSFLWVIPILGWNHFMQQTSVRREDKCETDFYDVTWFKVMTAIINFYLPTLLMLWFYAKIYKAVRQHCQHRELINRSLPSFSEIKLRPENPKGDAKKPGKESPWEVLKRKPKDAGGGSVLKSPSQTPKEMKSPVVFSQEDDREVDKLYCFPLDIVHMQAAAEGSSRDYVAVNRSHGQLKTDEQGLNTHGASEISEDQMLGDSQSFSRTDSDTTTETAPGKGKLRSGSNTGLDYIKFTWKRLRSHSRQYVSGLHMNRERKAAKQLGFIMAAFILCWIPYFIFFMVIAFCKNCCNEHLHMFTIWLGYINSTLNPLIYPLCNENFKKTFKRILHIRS
Chain of 5-hydroxytryptamine receptor 2A (Homo sapiens) (P28223 whole entry): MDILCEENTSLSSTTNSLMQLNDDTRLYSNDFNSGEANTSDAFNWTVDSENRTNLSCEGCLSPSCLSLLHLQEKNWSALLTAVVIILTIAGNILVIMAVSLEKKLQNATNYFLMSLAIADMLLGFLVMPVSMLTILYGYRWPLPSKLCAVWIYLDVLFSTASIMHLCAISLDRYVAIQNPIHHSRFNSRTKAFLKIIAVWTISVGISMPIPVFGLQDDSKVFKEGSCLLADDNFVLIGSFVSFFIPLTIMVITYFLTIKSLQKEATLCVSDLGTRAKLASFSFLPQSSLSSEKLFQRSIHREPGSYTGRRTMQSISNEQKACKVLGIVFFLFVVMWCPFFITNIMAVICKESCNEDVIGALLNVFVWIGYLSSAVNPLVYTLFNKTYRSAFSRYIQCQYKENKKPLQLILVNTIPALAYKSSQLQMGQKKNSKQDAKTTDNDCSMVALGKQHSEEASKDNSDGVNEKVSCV
Chain of 5-hydroxytryptamine receptor 7 (Homo sapiens) (P34969 whole entry): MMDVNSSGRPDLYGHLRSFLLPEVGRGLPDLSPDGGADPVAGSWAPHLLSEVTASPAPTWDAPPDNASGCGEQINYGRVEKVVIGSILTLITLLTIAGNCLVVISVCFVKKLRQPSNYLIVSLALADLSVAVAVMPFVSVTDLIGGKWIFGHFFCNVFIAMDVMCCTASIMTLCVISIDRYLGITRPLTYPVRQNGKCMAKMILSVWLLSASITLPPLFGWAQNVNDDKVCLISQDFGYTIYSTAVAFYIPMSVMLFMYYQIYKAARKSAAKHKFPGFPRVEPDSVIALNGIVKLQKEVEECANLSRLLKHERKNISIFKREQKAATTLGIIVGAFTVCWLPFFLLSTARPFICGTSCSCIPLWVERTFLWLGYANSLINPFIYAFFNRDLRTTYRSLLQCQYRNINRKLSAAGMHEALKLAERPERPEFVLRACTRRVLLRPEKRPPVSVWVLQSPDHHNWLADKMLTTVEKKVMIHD

As for `CCOC(=O)c1[nH]c2ccc(CCN3C(=O)CNC3=O)cc2c1CCN(C)C`, the pKB in assay [1] is 5.5; in assay [4], under 5; in assay [6] it was 5.8; in [8], under 5; in assay [9], 7.42. In addition, the Ki in [2] was 32.4 µM; in [3], 9.33 µM. The “Log Ki” value in assay [5] is -4.34; in assay [7] it was -5.25.
